aDG glyco up – increases alpha dystroglycan glycosylation | Pro5-aDG cells, alpha-DG glycosylation AlphaScreen (IIH6); 0% Pro5, 100% B10-LARGE cell signal | activation, % at 10 µM | 0.22% of 360,000 active | AID 624168;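 active = activation of at least 8% versus controls, or a plate z-score of at least 8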;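 also: Pro5 are CHO cells carrying HIG-tagged alpha-DG that lacks glycosylation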
Tb MetRS inh – blocks T. brucei methionyl-tRNA synthetase activity. purified T. brucei MetRS, ATP depletion, Kinase-Glo luminescence. inhibition, % at 11.9 µM. 0.4% of 360,000 active;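 active = inhibition above a per-plate cutoff of the control wells' mean inhibition plus 3 SD, cut at about 5.5% in these data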;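 also: 0% = DMSO wells median and 100% = median of wells with control inhibitor compound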
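Assay system: T. brucei methionyl-tRNA synthetase, purified | Medium: HEPES buffer with MgCl2, KCl, DTT, spermine, BSA, pyrophosphatase | Compound: 11.9 µM single point | Incubation: 15 min enzyme-compound preincubation, 2 h reaction, 10 min detection, 25 °C | Measured by: Kinase-Glo luciferase luminescence reporting remaining unconsumed ATP | Measure: % inhibition normalized to control-well medians | Replication: Singlicate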
MC4R barr agon – human MC4R agonism via beta-arrestin; activation, % at 8.9 µM; 0.98% of 360,000 active; U2OS MC4R beta-arrestin complementation, luminescence; percent of melanotan II response, DMSO zero;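 active = activation above a per-plate cutoff, the mean activation of sample wells on that plate plus 3 SD, cut at about 8% in these data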
Target sequence (P32245 whole entry, looked up): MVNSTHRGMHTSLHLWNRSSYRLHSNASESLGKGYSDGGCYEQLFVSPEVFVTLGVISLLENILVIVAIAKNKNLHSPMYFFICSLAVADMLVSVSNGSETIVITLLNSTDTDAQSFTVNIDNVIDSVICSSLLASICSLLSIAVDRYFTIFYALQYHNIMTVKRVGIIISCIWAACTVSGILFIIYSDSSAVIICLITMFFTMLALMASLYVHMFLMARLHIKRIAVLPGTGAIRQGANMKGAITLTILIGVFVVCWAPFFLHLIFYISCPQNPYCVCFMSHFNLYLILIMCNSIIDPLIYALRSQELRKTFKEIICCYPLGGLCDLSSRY
H9c2 TAG inh – reduces triacylglycerol accumulation in H9c2 cells; Nile Red lipid (TAG) fluorescence; cells loaded with 200 µM oleic acid; inhibition, % at 12.5 µM; 0.66% of 230,000 active; AID 651582;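 active = pattern-corrected inhibition of lipid staining of at least 50% with the nuclear-stain viability signal not falling by more than 50%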;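 also: 0% = DMSO wells and 100% = triacsin C control wells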
NTR1 ag – NTR1 (human) agonism; P30989; NTR1-U2OS beta-arrestin-GFP spot imaging, agonist mode; activation, % at 20 µM; 0.17% of 330,000 active;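 active = activation at or above 40% of the spot to cytoplasm intensity ratio, with at least 20 cells analyzed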;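 also: 0% = DMSO without peptide and 100% = 100 nM NTR1 peptide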
MC4R antagonist – blocks human MC4R cAMP signaling | MC4R-expressing cells, MTII-stimulated cAMP, LANCE TR-FRET | inhibition, % at 6.5 µM | 0.48% of 360,000 active | AID 540295;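 active = inhibition above its plate's cutoff, the mean of tested wells on that plate plus 3 SD, cut at about 29% in these data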;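 also: 0% = Melanotan II alone and 100% = Melanotan II plus saturating MCL0020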
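System: U2OS cells stably expressing human melanocortin 4 receptor (MC4R). Reagent: Melanotan II challenge after compound preincubation. Doses: 6.5 µM. Times: 30-min compound, 1-h challenge, 1-h detection, room temperature. Measured by: TR-FRET with Eu-cAMP and labeled anti-cAMP, 671 nm. Replicates: singlicate.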
MC4R barr conf – human MC4R beta-arrestin agonism confirmation. U2OS MC4R beta-arrestin recruitment, luminescence; scaled DMSO 0%, Melanotan II 100%. shares compounds with MC4R barr agon. AID 602192. activation, % at 8.9 µM. 31% of 2,400 active;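 active = mean activation across replicates above the hit cutoff set in the earlier primary screen, cut at about 8% in these data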
MOR-DOR barr ag – counter-screen for MC4R agonists: agonists of mu-delta opioid heterodimer; U2OS PathHunter beta-arrestin, beta-gal luminescence; percent of deltorphin B response, DMSO zero; activation, % at 9.2 µM; 5.8% of 2,400 active; shares compounds with MC4R barr agon;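 active = mean activation across replicates exceeds the hit threshold derived in the earlier primary screen, cut at about 18% in these data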;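 also: 100% = deltorphin B at 0.9 µM final and 0% = DMSO alone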
The depositor's hits bear a star; · = no result shown. Most compounds without a hit are left out; they make up all but 2.4% or so of the library.

SMILES	aDG glyco up	Tb MetRS inh	MC4R barr agon	H9c2 TAG inh	NTR1 ag	MC4R antagonist	MC4R barr conf	MOR-DOR barr ag
Cc1cc(C(=O)N/N=C/c2cc(Br)ccc2OC(=O)c2ccccc2)n[nH]1	1	-1	17*	1	6	-1	3	7
CNS(=O)(=O)c1cccc(C(=O)OC2CCOC2=O)c1 (centres undefined)	0	0	-2	·	-2	-4	·	·
COc1ccc2[nH]c3nc(SCC(=O)NNC(=O)c4ccc(OC)c(OC)c4)nnc3c2c1	0	0	0	·	0	14	·	·
CC(/C=C1\SC(=S)N(NC(=O)c2cccc(O)c2)C1=O)=C\c1ccccc1	0	1	9.8*	·	7	10	2	5
COC(=O)CCc1sc(NC2CCCCC2)nc1-c1ccc(OC)cc1	0	0	-3	·	4	11	·	·
CC1CCCCN1C(=O)CN1CCC(c2nc3ccc(Cl)cc3[nH]2)CC1 (centres undefined)	0	3	-4	2	2	23	·	·
O=C(CSc1nnc(-c2cccs2)n1-c1ccccc1)Nc1ccccc1	0	0	11*	-5	4	22	2	7
Cc1ccc(C(=O)N/N=C\c2cc3c(cc2Br)OCO3)s1	0	-1	12*	·	14	2	10*	8
Cc1nc2ccc(Br)cc2c2c1CC(CO)O2 (centres undefined)	0	2	-1	·	-1	13	·	·
COc1ccc(CCn2c(C)cc(C(=O)COC(=O)c3ccc(O)cc3O)c2C)cc1	0	0	25*	-8	·	13	9.3*	10
O=C(Nc1cc(F)cc(F)c1)c1ccc(NCCc2ccccc2)c([N+](=O)[O-])c1	0	0	10*	·	0	-4	-1	5
O=C(Nc1ccc(Oc2ccccc2)cc1)C1CCCN(c2ncccn2)C1 (centres undefined)	0	0	9.9*	·	5	4	0	3
CC1(C(=O)NS(=O)(=O)C2CC2)CCN(C(=O)CSc2ccccc2)C1 (centres undefined)	0	0	0	14	·	5	·	·
CC1(C(=O)NS(=O)(=O)c2ccccc2OC(F)(F)F)CCN1C(=O)c1ccccc1 (centres undefined)	0	0	-1	-2	·	1	·	·
COc1cccc(C(=O)Nc2ccc(NC(=O)c3cc4ccccc4o3)c(OC)c2)c1	0	-1	10*	12	0	-2	6	11
COc1ccc(CNC(=O)c2cccc3c(-c4cnn(C)c4)coc23)cc1OC	2	0	-1	-38	·	13	·	·
Oc1oc(-c2ccccc2Br)nc1C=Nc1ccc(Br)cn1	0	0	21*	-12	1	2	10*	3
C=CCn1c(=NC(=O)c2cc(Cl)sc2Cl)sc2cc(S(N)(=O)=O)ccc21	1	0	14*	·	1	14	4	2
Clc1ccc(Cn2cc(/C=N/n3cnnc3)c3ccccc32)c(Cl)c1	3	-1	16*	-7	34	14	11*	8
O=C(NC1CCSc2ccccc21)c1ccc(C(F)(F)F)cc1 (centres undefined)	0	0	9.7*	·	0	6	1	5
COc1ccc(NC(=O)c2c(Nc3ccccc3)sc(C(=O)c3ccc(F)cc3)c2N)cc1	1	0	12*	-6	12	1	14*	9
O=[N+]([O-])c1ccc(S(=O)(=O)N2CCN=C2SCc2ccc(F)cc2)cc1	0	0	11*	-10	3	2	4	8
COc1cccc(CSc2nc3ccccc3[nH]2)c1	1	0	-1	·	-1	4	·	·
O=C(Cc1cccs1)N(Cc1cccs1)C1(C(=O)NC2CCCC2)CCCCC1	0	0	-3	19	0	2	·	·
CN(C)CCNC(=O)c1cccc(-c2cc(NC=O)c3ncc(-c4cccc(C(F)(F)F)c4)n3c2)c1	0	0	23*	48	·	-6	29*	7
SMILES	aDG glyco up	Tb MetRS inh	MC4R barr agon	H9c2 TAG inh	NTR1 ag	MC4R antagonist	MC4R barr conf	MOR-DOR barr ag
COc1cc(C(F)(F)F)nc2ccc(C#CCOC(=O)Nc3ccccc3)cc12	0	0	14*	-11	4	6	6	6
O=c1[nH]nc(Cc2ccc(-c3cccc(Cl)c3)o2)c2ccccc12	4	1	14*	13	5	-18	7	6
COc1ccc(NC(=O)C2Cc3c(-c4cccc(F)c4)ccnc3O2)cn1 (centres undefined)	0	0	0	-10	·	6	·	·
COc1ccc(CN(C)S(=O)(=O)c2nnc(NC(=O)c3ccccc3OC)s2)cc1OC	0	-1	0	·	2	2	·	·
Cc1ccc(-c2c(C)c(-c3ccc(F)cc3)nc(N)c2C#N)o1	0	-1	13*	-127	4	10	1	10
O=C(Cc1ccc2c(c1)OCCO2)Nc1cccc(S(=O)(=O)N2CCOCC2)c1	0	0	-3	-16	0	3	·	·
CCOc1ccc(NS(=O)(=O)c2ccc(SC)cc2)cc1	0	-1	11*	-22	2	3	0	7
CC(=O)c1cc(Cl)ccc1OC(=O)c1ccco1	0	0	-1	·	0	2	·	·
COc1ccc(CCNC(=O)COc2ccc(-c3ccc(C#N)cc3)cc2)cc1	0	-1	19*	-22	-1	1	8	28*
Cc1csc(-c2nc3ccccc3n2C(C(=O)NC(C)(C)C)c2cc3ccccc3o2)c1 (centres undefined)	0	0	·	·	·	·	·	·
Cc1ccc2c(c1)cc1c(=O)n(CC(=O)NCCCc3ccccc3)nc(C)n12	0	0	2	·	-1	15	·	·
COc1cc(/C=C2\CC/C(=C\c3cc(OC)c(OC)c(OC)c3)C2=O)cc(OC)c1OC	0	-1	0	-14	1	0	·	·
CCOC(=O)N1CCN(C(=O)C[C@@H]2C[C@@]3(C(=O)OC)CC(C)(C)CC=C3N(CCc3ccc(OC)c(OC)c3)C2=O)CC1	0	-1	·	·	·	·	·	·
COc1cccc(-c2nc(C(N)=O)c3[nH]c(=O)n(-c4cccc(Cl)c4)c3n2)c1OC	0	0	0	-4	6	11	·	·
CC1CCC(C(C)C)C(OC(=O)C[n+]2cc(-c3ccc(Cl)cc3)n3c2CCCCC3)C1 (centres undefined)	0	0	34*	23	22	8	25*	7
COc1ccccc1NC(=O)Nc1cc(C(C)C)ccc1C	0	0	19*	·	-2	-4	-1	8

High-throughput results from PubChem.
